One series deals with Huh-7. As to the kind of experiment: Cytotoxicity against human HuH7 cells after 24 hrs by resazurin reduction assay. It counts as cell-based. The conditions noted are these: huh-7, 24 h. In a few lines: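 Same multiplexed wells as the luciferase readout: cells with the Neo/EMCV-IRES-Fluc construct under Geneticin, exposed to compound for 24 h, then viability is read by non-invasive resazurin reduction before lysis. Eight concentrations from 0 to 10 μM, in quadruplicate. Activity is normalized to DMSO (0%) and 500 μM benzalkonium chloride (−100%).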

Series [1] has as its system Nucleic Acid. The experiment in a line: Agonist activity at ECMV genomic RNA internal ribosomal entry site in human HuH7 cells after 24 hrs by firefly luciferase reporter gene assay. It counts as functional, cell-based. The conditions noted are these: Encephalomyocarditis virus; Huh-7. In a few lines:
(§1)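 Cells carry a bicistronic construct (Neo translated cap-dependently, firefly luciferase under EMCV IRES) and are grown with Geneticin. After 24 h with or without compound, resazurin viability is read first, then cells are lysed and luciferase is quantified (Steady-Glo). Dose response uses eight concentrations from 0 to 10 μM in quadruplicate. Normalization: DMSO 0%, 500 μM benzalkonium chloride −100%. Values reported are AC50, absolute AC50 (activity at −50% for antagonists, 50% for agonists) and Amax (activity at highest concentration).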
On the technique in general: A reporter such as luciferase makes a cellular process visible.

Series [2] concerns Nucleic Acid. The experiment in a line: Agonist activity at ECMV genomic RNA internal ribosomal entry site in human HuH7 cells assessed as activity measured at the highest concentration after 24 hrs by firefly luciferase reporter gene assay relative to control. It counts as functional, cell-based. The conditions noted are these: Encephalomyocarditis virus; Huh-7. In a few lines:
as §1

Series [3] concerns Nucleic Acid. The experiment in a line: Antagonist activity at ECMV genomic RNA internal ribosomal entry site in human HuH7 cells after 24 hrs by firefly luciferase reporter gene assay relative to control. It is filed as functional, cell-based. Particulars: Encephalomyocarditis virus; Huh-7. In a few lines:
as §1

In series [4] the test system is Nucleic Acid. As to the kind of experiment: Antagonist activity at ECMV genomic RNA internal ribosomal entry site in human HuH7 cells after 24 hrs by firefly luciferase reporter gene assay. It counts as functional, cell-based. Particulars: Encephalomyocarditis virus; Huh-7. In a few lines: as §1

Activity calls are given as the source filed them. The calls are words filed in the database; no cut-off is given here.

With `COc1ccc2[nH]c3c(c2c1)CCn1c-3nc2cc3sc4c(c3cc2c1=O)CCCC4`, the Activity result in the series with Huh-7 was “Non-toxic”; in the series with Nucleic Acid [2], -7.44. In addition, the result with Nucleic Acid [1] was inactive.

Regarding `COCCn1c(NC(CO)c2ccc(OC)c(OC)c2)nc2c1c(=O)n(C)c(=O)n2C` (configuration not stated), the Activity result in the series on Huh-7 was “Non-toxic”; with Nucleic Acid [1], 42.8 µM; with Nucleic Acid [2] it was 346.

Consider `COc1ccccc1N1CCN(CC(O)COc2cccc3ccccc23)CC1` (configuration not stated) [NAFTOPIDIL], for which the Activity result in the series on Huh-7 is “Non-toxic”; in the series on Nucleic Acid [3], -34; in the series on Nucleic Acid [4], 1.48 µM.

For the molecule `CCc1cc2cc3c(=O)n4c(nc3cc2s1)-c1[nH]c2ccc(OC)cc2c1CC4`, the Activity result in the series with Huh-7 was “Non-toxic”; in the series on Nucleic Acid [1], 0.35 µM; with Nucleic Acid [2], 33.5.

In the case of `O=c1c2ccccc2nc2n1CCc1c-2[nH]c2ccccc12` [RUTAECARPINE], the Activity result in the series with Huh-7 was “Non-toxic”; in the series on Nucleic Acid [1], 27.6 µM; in the series with Nucleic Acid [2] it was 1030.

With `COc1ccc(OCC(O)CN2CCN(c3ccccc3OC)CC2)c(C(C)(C)C)c1` (configuration not stated), the Activity result in the series with Huh-7 is “Non-toxic”; in the series with Nucleic Acid [3], -42; with Nucleic Acid [4], 3.08 µM.

`COc1ccc2[nH]c3c(c2c1)CCn1c-3nc2cc3sc4c(c3cc2c1=O)CCCCCC4`: the Activity entry with Huh-7 was “Non-toxic”; in the series on Nucleic Acid [1] it was 2.16 µM; in the series on Nucleic Acid [2] it was 26.2.

In the case of `COCCn1c(NC(COC)c2ccc(OC)c(OC)c2)nc2c1c(=O)n(C)c(=O)n2C` (configuration not stated), the Activity result in the series with Huh-7 was “Non-toxic”; in the series on Nucleic Acid [2] it was 0.53. Also, the result with Nucleic Acid [1] was inactive.

`COc1ccccc1N1CCN(CC(O)COc2ccc(-c3cc(C#N)c(=O)[nH]c3C)cc2)CC1` (configuration not stated) [SATERINONE]: the Activity entry with Huh-7 was “Non-toxic”; in the series with Nucleic Acid [3], 172; in the series on Nucleic Acid [4] it was 5.46 µM.

(Values after ChEMBL document CHEMBL2029204, “Latent hit series hidden in high-throughput screening data” (J Med Chem, 2012).)
